Data reported in ChEMBL document CHEMBL4480400, “Development of an N-Acyl Amino Acid That Selectively Inhibits the Glycine Transporter 2 To Produce Analgesia in a Rat Model of Chronic Pain” (J Med Chem, 2019).
Activity calls are given as the source filed them. No cut-off for these calls is given here.

Columns and labels:
[1] = target: Sodium-dependent noradrenaline transporter (Homo sapiens) (UniProt P23975); assay: Displacement of [125I] RTI-55 from recombinant human full length NET expressed in MDCK cells at 10 uM after 120 mins by scintillation counting relative to control; type: cell-based
[2] = Drug degradation in rat liver microsomes at 1 uM measured over 60 mins by LC-MS/MS analysis; type: ADME, Microsome; conditions: read-out: Drug degradation
In short: (§1)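 Human or rat liver microsomes (0.4 mg/mL protein final) in 0.1 M phosphate buffer pH 7.4 with 1 μM compound at 37°C. Reaction started with an NADPH-regenerating system plus MgCl2. Samples were quenched with ice-cold acetonitrile at time points over 60 min. Remaining parent was measured by LC-MS, and the first-order depletion rate constant came from an exponential decay fit.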

[3] = Drug degradation in human liver microsomes at 1 uM measured over 60 mins by LC-MS/MS analysis; type: ADME, Microsome; conditions: read-out: Drug degradation; in short: as §1
[4] = Drug degradation in rat plasma at 1000 ng/ml measured over 240 mins by LC-MS/MS analysis; type: ADME, cell-free; conditions: read-out: Drug degradation
In short: (§2)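 Pooled human plasma (3 donors) or pooled male Sprague-Dawley rat plasma, thawed at 37°C. Spiked to a nominal 1000 ng/mL final (0.2% DMSO, 0.4% acetonitrile final) and incubated at 37°C. Aliquots were snap-frozen at time points over 4 h (n=3 per time point). Quantified by LC-MS against a same-species blank-plasma calibration with a leucine enkephalin internal standard.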

[5] = Degradation half life in rat plasma at 1000 ng/ml by LC-MS/MS analysis; type: ADME, cell-free; in short: as §2
[6] = target: T1, Alpha-2A adrenergic receptor (Homo sapiens) (UniProt P08913); assay: Displacement of [3H]RX821002 from recombinant human alpha2A adrenoceptor at 10 uM after 60 mins by scintillation counting relative to control
T1 sequence (whole entry): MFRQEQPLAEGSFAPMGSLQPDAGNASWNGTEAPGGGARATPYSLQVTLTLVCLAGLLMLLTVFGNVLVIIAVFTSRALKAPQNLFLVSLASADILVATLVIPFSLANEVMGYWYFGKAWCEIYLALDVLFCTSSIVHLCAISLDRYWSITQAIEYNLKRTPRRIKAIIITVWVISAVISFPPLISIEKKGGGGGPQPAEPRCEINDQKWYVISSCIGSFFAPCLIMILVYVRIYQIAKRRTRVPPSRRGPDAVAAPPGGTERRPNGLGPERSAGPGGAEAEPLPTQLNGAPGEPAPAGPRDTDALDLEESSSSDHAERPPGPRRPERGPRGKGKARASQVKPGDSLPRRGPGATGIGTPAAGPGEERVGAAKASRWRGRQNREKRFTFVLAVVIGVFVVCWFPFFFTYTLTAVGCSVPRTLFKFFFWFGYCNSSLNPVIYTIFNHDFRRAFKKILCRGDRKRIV

[7] = target: T2, Sodium- and chloride-dependent glycine transporter 2 (Homo sapiens, UniProt Q9Y345); assay: Inhibition of recombinant human GlyT2a expressed in Xenopus laevis oocytes assessed as reduction in channel current by two-electrode voltage clamp electrophysiology; type: cell-based
T2 sequence (Q9Y345 whole entry): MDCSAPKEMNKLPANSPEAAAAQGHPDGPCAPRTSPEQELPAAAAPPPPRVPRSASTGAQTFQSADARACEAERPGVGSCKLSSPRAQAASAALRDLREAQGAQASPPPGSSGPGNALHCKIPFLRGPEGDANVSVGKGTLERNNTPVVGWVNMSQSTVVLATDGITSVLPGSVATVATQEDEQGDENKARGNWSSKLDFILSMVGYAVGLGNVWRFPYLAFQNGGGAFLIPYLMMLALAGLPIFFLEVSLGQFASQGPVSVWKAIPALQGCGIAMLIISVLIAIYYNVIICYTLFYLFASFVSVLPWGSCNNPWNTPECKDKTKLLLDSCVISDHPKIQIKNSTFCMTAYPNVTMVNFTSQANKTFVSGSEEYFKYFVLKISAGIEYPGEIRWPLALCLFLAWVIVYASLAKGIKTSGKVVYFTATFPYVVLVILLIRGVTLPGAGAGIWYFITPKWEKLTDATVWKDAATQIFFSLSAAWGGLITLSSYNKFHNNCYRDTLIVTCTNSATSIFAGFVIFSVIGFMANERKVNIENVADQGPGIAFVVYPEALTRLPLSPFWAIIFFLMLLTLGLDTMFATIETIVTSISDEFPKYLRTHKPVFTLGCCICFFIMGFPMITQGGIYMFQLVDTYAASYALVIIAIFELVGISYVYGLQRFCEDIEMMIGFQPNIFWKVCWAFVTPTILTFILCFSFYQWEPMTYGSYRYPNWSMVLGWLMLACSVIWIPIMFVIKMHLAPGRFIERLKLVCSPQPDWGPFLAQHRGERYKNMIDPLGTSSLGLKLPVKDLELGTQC

[8] = target: T3, Sodium- and chloride-dependent glycine transporter 2 (Homo sapiens) (UniProt Q9Y345); assay: Inhibition of recombinant human GlyT2a expressed in Xenopus laevis oocytes assessed as reduction in channel current by two-electrode voltage clamp electrophysiology relative to control; type: cell-based
T3 sequence (whole entry): T2 sequence (Q9Y345 whole entry)

[9] = target: Mu-type opioid receptor (Mus musculus) (UniProt P42866); assay: Antagonist activity at MOR in mouse AtT-20 cells assessed as inhibition of agonist-induced IGIRK currents at 1 uM in presence of -60 mV holding potential measured every 2 secs by patch clamp assay; type: cell-based
[10] = Cmax in Sprague-Dawley rat plasma at 27.5 mg/kg, ip by UPLC analysis; type: ADME, organism-based; parameters: dose 27.5 mg/kg, route intraperitoneal
In short: (§3)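 Male Sprague-Dawley rats (250–306 g) got one ip dose of a suspension (10% v/v DMSO, 1% solutol HS-15 in 50 mM PBS, pH 7.4). Terminal cardiac-puncture heparinised plasma and whole brain were sampled over 24 h, n=3 rats per time point. Samples were extracted by protein precipitation and read by UPLC-MS/MS in positive ESI MRM with a diazepam internal standard. Parameters are non-compartmental; the time-averaged B/P comes from AUC0-24h.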

[11] = Ratio of drug uptake in Sprague-Dawley rat brain to plasma at 27.5 mg/kg, ip after 24 hrs by UPLC analysis; type: ADME, organism-based; conditions: read-out: BPR; in short: as §3
[12] = Unbound brain concentration in Sprague-Dawley rat at 27.5 mg/kg, ip after 4.2 hrs by UPLC analysis; type: ADME, organism-based; conditions: in vivo
In short: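 Brains from male Sprague-Dawley rats were homogenised in isotonic pH 7.4 PBS to 0.11 g tissue/mL, spiked, and ultracentrifuged at 37°C and 223,000 x g for 4.2 h (n = 4). Unspun aliquots held at 37°C gave Ctotal; LC-MS was the read-out. Fraction bound was applied to the brain Cmax from a single 27.5 mg/kg ip dose to estimate unbound concentration.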

[13] = Time averaged ratio of drug uptake in Sprague-Dawley rat brain to plasma at 27.5 mg/kg, ip after 24 hrs by UPLC analysis; type: ADME, organism-based; conditions: read-out: BPR; in short: as §3
[14] = target: T3, Sodium- and chloride-dependent glycine transporter 2 (Homo sapiens); assay: Reversible inhibition of recombinant human GlyT2a expressed in Xenopus laevis oocytes assessed as recovery of transport current at IC50 followed by compound wash out followed by glycine re-application at 5 mins intervals throughout wash time course and measured after 25 mins by two-electrode voltage clamp electrophysiology; type: cell-based
[15] = target: Sodium channel protein type 4 subunit alpha (Homo sapiens) (UniProt P35499); assay: Inhibition of human NaV1.4 expressed in HEK293 cells at 1 uM; type: cell-based
[16] = target: Neuronal acetylcholine receptor subunit alpha-7 (Homo sapiens) (UniProt P36544); assay: Inhibition of human alpha7 nAChR at 1 uM
Sequence of Neuronal acetylcholine receptor subunit alpha-7 (Homo sapiens) (P36544 whole entry): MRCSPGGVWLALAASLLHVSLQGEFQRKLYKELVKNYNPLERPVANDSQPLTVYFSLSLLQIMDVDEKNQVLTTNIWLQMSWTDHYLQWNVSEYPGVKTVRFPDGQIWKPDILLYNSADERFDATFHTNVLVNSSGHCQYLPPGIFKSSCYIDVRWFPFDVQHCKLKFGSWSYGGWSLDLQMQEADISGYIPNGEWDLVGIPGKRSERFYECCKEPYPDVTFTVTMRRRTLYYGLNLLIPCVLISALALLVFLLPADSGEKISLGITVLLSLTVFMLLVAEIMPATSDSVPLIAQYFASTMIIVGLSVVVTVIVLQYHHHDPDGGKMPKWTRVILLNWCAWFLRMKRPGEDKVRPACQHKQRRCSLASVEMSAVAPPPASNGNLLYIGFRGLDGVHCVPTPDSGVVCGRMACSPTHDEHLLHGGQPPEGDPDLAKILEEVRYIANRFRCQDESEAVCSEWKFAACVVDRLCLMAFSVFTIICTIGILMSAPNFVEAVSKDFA

Sequence of Sodium-dependent noradrenaline transporter (Homo sapiens) (P23975 whole entry): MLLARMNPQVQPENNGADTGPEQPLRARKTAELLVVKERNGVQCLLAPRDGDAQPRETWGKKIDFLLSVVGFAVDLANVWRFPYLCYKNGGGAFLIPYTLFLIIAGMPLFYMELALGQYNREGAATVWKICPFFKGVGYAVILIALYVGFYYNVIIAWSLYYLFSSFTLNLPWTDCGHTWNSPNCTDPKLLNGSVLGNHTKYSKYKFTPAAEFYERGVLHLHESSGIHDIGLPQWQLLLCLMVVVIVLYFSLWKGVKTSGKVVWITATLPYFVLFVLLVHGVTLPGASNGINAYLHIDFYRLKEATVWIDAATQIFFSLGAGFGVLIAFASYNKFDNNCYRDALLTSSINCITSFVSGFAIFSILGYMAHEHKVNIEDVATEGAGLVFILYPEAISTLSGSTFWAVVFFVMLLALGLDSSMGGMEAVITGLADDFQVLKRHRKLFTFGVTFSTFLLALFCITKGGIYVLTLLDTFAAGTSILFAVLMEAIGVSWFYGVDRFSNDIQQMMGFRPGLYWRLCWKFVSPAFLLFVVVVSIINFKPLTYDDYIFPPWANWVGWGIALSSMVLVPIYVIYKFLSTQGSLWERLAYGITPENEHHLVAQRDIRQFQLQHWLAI
Sequence of Sodium channel protein type 4 subunit alpha (Homo sapiens) (P35499 whole entry, looked up): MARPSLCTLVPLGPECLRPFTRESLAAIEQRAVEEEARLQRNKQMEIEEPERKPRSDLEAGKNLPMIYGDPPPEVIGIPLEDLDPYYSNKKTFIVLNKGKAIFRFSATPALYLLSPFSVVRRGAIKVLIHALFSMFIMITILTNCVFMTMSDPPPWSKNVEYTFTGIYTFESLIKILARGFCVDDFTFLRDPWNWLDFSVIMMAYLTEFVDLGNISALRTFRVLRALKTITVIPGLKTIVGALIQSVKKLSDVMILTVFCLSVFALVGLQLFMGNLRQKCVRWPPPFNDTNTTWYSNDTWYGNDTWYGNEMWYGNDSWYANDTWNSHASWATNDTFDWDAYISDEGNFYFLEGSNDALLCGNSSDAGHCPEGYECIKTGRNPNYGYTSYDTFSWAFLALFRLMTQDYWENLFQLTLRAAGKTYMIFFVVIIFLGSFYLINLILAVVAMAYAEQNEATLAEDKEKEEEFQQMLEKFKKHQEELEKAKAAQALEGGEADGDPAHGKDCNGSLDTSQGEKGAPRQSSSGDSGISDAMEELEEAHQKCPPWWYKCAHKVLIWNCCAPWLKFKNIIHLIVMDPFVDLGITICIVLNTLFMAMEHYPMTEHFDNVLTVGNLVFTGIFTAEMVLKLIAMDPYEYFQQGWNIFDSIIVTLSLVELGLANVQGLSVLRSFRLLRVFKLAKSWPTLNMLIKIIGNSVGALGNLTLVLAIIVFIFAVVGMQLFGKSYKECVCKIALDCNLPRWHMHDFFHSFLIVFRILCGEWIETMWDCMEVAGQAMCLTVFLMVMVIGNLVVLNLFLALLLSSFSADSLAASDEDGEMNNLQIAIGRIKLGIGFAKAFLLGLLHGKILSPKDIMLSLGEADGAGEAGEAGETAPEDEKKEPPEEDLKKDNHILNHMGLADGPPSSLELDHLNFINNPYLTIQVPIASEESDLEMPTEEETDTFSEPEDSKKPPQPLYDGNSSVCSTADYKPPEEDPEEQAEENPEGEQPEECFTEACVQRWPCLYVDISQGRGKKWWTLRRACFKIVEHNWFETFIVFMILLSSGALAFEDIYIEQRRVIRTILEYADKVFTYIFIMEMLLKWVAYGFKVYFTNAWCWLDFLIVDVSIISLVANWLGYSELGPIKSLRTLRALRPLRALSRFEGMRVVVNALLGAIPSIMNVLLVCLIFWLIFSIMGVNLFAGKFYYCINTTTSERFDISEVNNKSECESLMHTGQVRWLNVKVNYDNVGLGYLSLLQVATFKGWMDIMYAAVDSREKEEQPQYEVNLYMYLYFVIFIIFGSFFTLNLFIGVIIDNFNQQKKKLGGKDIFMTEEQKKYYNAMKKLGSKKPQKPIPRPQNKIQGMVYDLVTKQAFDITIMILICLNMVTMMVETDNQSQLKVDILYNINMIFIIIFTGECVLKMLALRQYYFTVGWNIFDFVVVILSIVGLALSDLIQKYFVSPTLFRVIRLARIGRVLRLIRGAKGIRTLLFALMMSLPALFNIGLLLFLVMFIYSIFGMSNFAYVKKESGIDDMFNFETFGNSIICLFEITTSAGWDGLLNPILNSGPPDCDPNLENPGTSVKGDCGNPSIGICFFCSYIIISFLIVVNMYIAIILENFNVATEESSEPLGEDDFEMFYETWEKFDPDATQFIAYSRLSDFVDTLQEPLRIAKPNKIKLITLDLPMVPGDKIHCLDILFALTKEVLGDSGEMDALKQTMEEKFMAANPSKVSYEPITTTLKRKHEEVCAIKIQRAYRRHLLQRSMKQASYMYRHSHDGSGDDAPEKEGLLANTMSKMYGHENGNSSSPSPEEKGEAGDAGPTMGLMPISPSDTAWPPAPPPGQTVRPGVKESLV
Sequence of Mu-type opioid receptor (Mus musculus) (P42866 whole entry): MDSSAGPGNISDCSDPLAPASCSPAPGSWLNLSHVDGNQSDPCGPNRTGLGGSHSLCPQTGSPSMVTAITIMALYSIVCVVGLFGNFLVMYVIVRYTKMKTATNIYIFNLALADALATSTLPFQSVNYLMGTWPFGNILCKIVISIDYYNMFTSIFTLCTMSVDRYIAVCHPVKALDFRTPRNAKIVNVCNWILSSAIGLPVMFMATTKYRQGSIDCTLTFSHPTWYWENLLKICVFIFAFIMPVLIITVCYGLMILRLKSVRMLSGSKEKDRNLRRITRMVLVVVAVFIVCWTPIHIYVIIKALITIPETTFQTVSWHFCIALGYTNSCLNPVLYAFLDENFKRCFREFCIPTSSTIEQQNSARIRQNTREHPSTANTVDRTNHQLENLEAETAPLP

CCCCCCCC/C=C\CCCCCCCC(=O)N[C@H](CCCCN)C(=O)O.Cl showed an inhibition [1] greater than 50%, a metabolised at 1 h, 1 µM [2] of less than 15% and a metabolised at 1 h, 1 µM [3] of less than 15%. It also gave a metabolised at 4 h, 1000 ng/ml [4] of less than 15%, a t1/2 [5] greater than 17.03 h and an inhibition [6] greater than 50%. The IC50 [7] was 48.3 nM, the Imax [8] was 91% and the inhibition [9] was “inactive”. For the same compound, the Cmax [10] was 16700 ng/mL, the Kp at 24 h [11] was 1.1 and the “Drug uptake(free)” value [12] was 90 nM. For the same compound, the Kp at 24 h [13] was 0.31, the inhibition [14] was “Active” and the inhibition [15] was “inactive”. The inhibition [16] was “inactive”.
